# High-throughput results as filed in PubChem BioAssay.
# Hits are enriched below; roughly 1.5% of the tested compounds scored in any of these assays.
# V1R ag counter – V1a receptor agonism, counter-screen for OXTR agonists | P37288 | CHO-V1R cells, Fluo-8 calcium fluorescence, agonist mode; 0% DMSO, 100% 3 nM vasopressin | activation, % at 3 µM | actives 0.25% (n = 320,000);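 active = activation above the mean activation of all tested compounds plus 3 SD, per screening run, cut at about 20% in these data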;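 note: signal is peak over basal fluorescence ratio across a 100 second FLIPR read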
# CHRM4 agonist – CHRM4 agonism in calcium assay. P08173. CHO-K1 hM4/Gqi5, Fluo-8 calcium fluorescence; vehicle 0%, full acetylcholine response 100%. activation, % at 3 µM. actives 0.14% (n = 360,000);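 active = activation above the run mean over all test wells plus 3 SD, cut at about 32% in these data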;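 note: peak over basal fluorescence ratio per well then scaled between controls; 0% = DMSO wells and 100% = acetylcholine at EC100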
# Target sequence (P08173 whole entry, looked up): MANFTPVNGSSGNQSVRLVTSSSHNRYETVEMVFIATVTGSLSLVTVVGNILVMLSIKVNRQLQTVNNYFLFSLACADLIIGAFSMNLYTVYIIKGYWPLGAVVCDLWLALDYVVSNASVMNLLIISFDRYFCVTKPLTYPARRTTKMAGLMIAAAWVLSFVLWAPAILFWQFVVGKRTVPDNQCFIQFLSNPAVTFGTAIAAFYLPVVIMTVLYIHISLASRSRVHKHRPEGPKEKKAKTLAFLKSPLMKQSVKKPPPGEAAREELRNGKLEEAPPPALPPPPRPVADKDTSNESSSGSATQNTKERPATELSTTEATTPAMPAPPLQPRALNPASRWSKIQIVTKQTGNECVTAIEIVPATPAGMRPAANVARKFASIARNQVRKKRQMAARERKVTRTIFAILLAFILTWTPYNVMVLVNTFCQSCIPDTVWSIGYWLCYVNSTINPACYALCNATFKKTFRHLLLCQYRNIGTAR
# CHRM4 PAM – CHRM4 positive allosteric modulation | activation, % at 3 µM | CHO-K1 hM4/Gqi5, Fluo-8 calcium fluorescence, ACh EC20; 0% = ACh EC20, 100% = maximal ACh | P08173 | actives 0.4% (n = 360,000);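 active = activation above its plate's cutoff, the mean activation of sample wells plus 3 SD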
# OXTR ag – human OXTR agonism; activation, % at 3 µM; actives 0.32% (n = 320,000); CHO-OTR cells, Fluo-8 calcium fluorescence; normalized: DMSO 0%, oxytocin 100%; AID 2435; P30559;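 active = activation above the mean of all tested compounds plus 3 SD, cutoff set per screening run, cut at about 20% in these data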;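 note: peak over basal fluorescence ratio from a 100 s FLIPR kinetic read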
# OXTR potentiator – potentiates the human oxytocin receptor response | actives 0.061% (n = 320,000) | CHO-OTR cells, Fluo-8 calcium fluorescence, potentiator mode; 0% = oxytocin EC15, 100% = EC100 | AID 2445 | P30559 | activation, % at 3 µM;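 active = activation above that plate's cutoff, the mean activation of tested compounds plus 3 SD, cut at about 6.6% in these data, passing the limit was not always enough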;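 note: 100% uses oxytocin at 75 nM as the full agonist control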
#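 Assay system: CHO cell line stably expressing human OTR | Also added: Oxytocin at about EC15, sub-maximal agonist stimulus | Times: Compound 6 min at room temperature before oxytocin, 100 s read | Measured by: Fluo-8 intracellular calcium fluorescence, ex 470-495, em 515-575 nm | Controls: EC15 oxytocin alone as 0%, 75 nM oxytocin as 100%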
# M4 antag – antagonists of human muscarinic M4 receptor (CHRM4) | actives 0.73% (n = 360,000) | CHO-hM4 cells, ACh EC80, Fluo-8 calcium fluorescence | inhibition, % at 3 µM | P08173;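 active = inhibition above its plate's cutoff, the mean inhibition of sample wells plus 3 SD, cut at about 27% in these data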;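 note: 0% = acetylcholine EC80 with DMSO and 100% = DMSO without agonist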
# * = called active by the depositor; . = no result given.
SMILES,V1R ag counter,CHRM4 agonist,CHRM4 PAM,OXTR ag,OXTR potentiator,M4 antag
CCC/C=C/c1ccc(CN2C(C)C(=O)N(Cc3cn(CCC4OCCO4)nn3)CCS2(=O)=O)cc1 (stereo unspecified),.,4,3,.,.,-3
CC(C)OC(=O)c1c(-c2ccc(C(C)C)cc2)csc1NC(=O)C1CCCO1 (stereo unspecified),-1,0,-3,-1,-8,0
COc1ccc(OC)c2sc(NC(=O)C3=COCCO3)nc12,1,3,3,1,-4,-8
COC(=O)Cn1c(=O)n(CCc2ccccc2)c(=O)c2c3c(sc21)CCCC3,-1,-3,-32,-2,-8,30*
C1CCN(C2CCN(c3nc4nonc4nc3N3CCSCC3)CC2)C1,1,1,-20,4,-10,31*
CC(=O)c1ccc2c(c1)N(CCCN(C)C)c1ccccc1S2,.,2,-17,.,.,34*
COc1cccc(CNc2ccc(F)c([N+](=O)[O-])c2)c1O,6,7,-7,5,-12,68*
CCCCn1c(N)c(N(CC)C(=O)C2=COCCO2)c(=O)[nH]c1=O,0,1,2,-1,1,3
COc1cc(/C=C2/C(=N)N3C(SC)=NSC3=NC2=O)ccc1OC(=O)c1ccco1,0,3,-3,0,-4,10
S=C(Nc1cccc(Cl)c1Cl)NC1CCN(Cc2ccccc2)CC1,.,9,0,.,.,9
COc1ccc(C)c2sc(N(CCCN(C)C)C(=O)c3ccc4c(c3)OCCO4)nc12,2,27,67*,9,-16,54*
COc1ccc(CNC(=O)[C@@H]2CC=C[C@@H]3CCN(Cc4ccc(Cl)c(Cl)c4)C(=O)[C@@H]32)cc1,0,5,10,-2,-10,-6
NC(=O)N1CCN(CCCN2c3ccccc3Sc3cc(Cl)ccc32)CC1,.,7,-2,.,.,-17
CC(=O)N1C(=O)C2(NCC(C)N2)c2ccccc21 (stereo unspecified),.,0,-2,.,.,-1
O=C(NCc1ccco1)c1ccc2sc([C@@H]3O[C@H](CO)[C@H](O)[C@H](O)[C@H]3O)nc2c1,.,1,-1,.,.,-4
CCCCCCCCCCCCCCCC[n+]1cccc(C(=O)N(CC)CC)c1,24*,1,-11,37*,-19,41*
CC(C)CC(C(=O)O)N1C(=O)C2C3CC(C2C1=O)C1C(c2ccccc2)c2sc(=O)[nH]c2SC31 (stereo unspecified),1,0,19,-1,-3,-8
COCC1CCCN(Cc2nc(C(c3ccccc3)c3ccccc3)no2)C1 (stereo unspecified),-1,-1,-4,0,-1,-11
COc1ccccc1-c1c(C)c(C)nc(N)c1C#N,-1,1,3,0,-3,-1
COc1ccc(N(CC(=O)Nc2c(C)n(C)n(-c3ccccc3)c2=O)S(=O)(=O)c2ccc(F)cc2)cc1,0,4,22*,0,-2,-8
COC(=O)NNC(=O)C12CC3CC(CC(C3)C1)C2,0,2,11,0,-9,-3
CCN(CC)c1ccc(C2C(C(=O)OCCOC)=C(C)NC3=C2C(=O)CCC3)cc1 (stereo unspecified),0,1,-19,2,1,35*
CCN=C(NCC)SC1CC(=O)N(c2cccc(OC)c2)C1=O (stereo unspecified),4,17,-14,0,-5,27*
COc1ccc(C(=O)Nc2ccc(N3CCN(C(=O)C(C)C)CC3)cc2)cc1[N+](=O)[O-],-1,1,23*,1,-6,-3
CCOc1ccc(/C=C2\CCCc3c2nc2ccccc2c3C(=O)O)cc1OC,135*,78*,-18,100*,-17,16
SMILES,V1R ag counter,CHRM4 agonist,CHRM4 PAM,OXTR ag,OXTR potentiator,M4 antag
CCCCN1C(=O)C(=O)NC[C@H]1Cc1cccc2ccccc12,.,0,19,.,.,-11
Cc1c(N2C(=O)CSC2c2ccc([N+](=O)[O-])cc2)c(=O)n(-c2ccccc2)n1C (stereo unspecified),0,0,0,-1,-10,11
CC(=O)Nc1ccc(-c2ccnc3c2CC(C(=O)Nc2cccc(OC(F)(F)F)c2)O3)cc1 (stereo unspecified),.,5,3,.,.,-10
Cc1ccc(C(=O)OCC(=O)N2CC(C)OC(C)C2)cc1 (stereo unspecified),0,2,16*,2,0,-7
CCCNC(=O)C1(C)CCN(C(=O)c2ccc(C)c(F)c2)C1 (stereo unspecified),.,2,9,.,.,0
CC(NC(=O)CN1CCCC1)c1ccccc1 (stereo unspecified),0,1,3,-1,-4,3
COC(=O)C1=NN(C(=O)c2ccccc2)C(O)(c2ccc([N+](=O)[O-])cc2)C1 (stereo unspecified),.,4,-1,.,.,2
Cc1ccc2nc(-c3ccc(NC(=O)C(C)Sc4nncs4)cc3)sc2c1 (stereo unspecified),3,8,5,4,-17,29*
COc1cccc(N(C(=O)Cn2nnc3ccccc32)C(C(=O)NCc2ccco2)c2cccnc2)c1 (stereo unspecified),.,1,1,.,.,-4
COc1ncnc2c1ncn2CCCN(C)CCc1ccccn1,.,0,7,.,.,-12
O=c1cc(-c2ccccc2)oc2cc(O)ccc12,.,2,1,.,.,-6
COc1ccc(NC(=S)NCc2cccnc2)cc1OC,0,4,23*,0,-4,-11
CCN1C(=NCCCCO)N[C@@H](c2cccc(F)c2)C(C(=O)OC)=C1C,1,0,23*,1,3,-11
Cc1nn(-c2ccccc2)c(C)c1C(=O)OCC(=O)N1c2ccccc2NC(=O)C1(C)C,1,17,-15,-2,-21,33*
O=C(CNS(=O)(=O)c1ccc(F)cc1)N1CCN(c2ccccc2)CC1,4,2,2,4,-3,27*
CC(=O)NC(c1ccc(F)c(F)c1)c1nc(-c2cnn(C)c2)cs1 (stereo unspecified),.,0,0,.,.,-4
CNc1ccc(Br)cc(C(=O)/C=C/c2ccc(Cl)cc2Cl)c1=O,0,8,4,0,-5,44*
CC(=O)Nc1cccc(NC(=S)Nc2ccc(F)cc2F)c1,2,0,-1,2,-6,3
Nc1nc(NC(=O)CCC(=O)O)nn1-c1ccccc1,0,1,3,0,1,10
CN(C)S(=O)(=O)c1cc(NC(=O)c2cc(=O)c3ccccc3o2)ccc1Cl,2,18,-3,2,-14,2
On1ccccc1=S,2,3,0,1,-12,31*
Cc1ccc(S(=O)(=O)N2CCC(C(=O)NCCCN3CCCC3=O)CC2)cc1C,0,0,22*,-1,-10,-10
COCCN(C)Cc1nc(C(c2ccccc2)c2ccccc2)no1,-1,-1,0,-1,2,2
